Experimental findings from PubChem BioAssay are described below.

The structures appear in SMILES notation. Activity calls are given as the source filed them.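 The calls were made as follows, unless noted: active = viability at or below 30% in both replicate assays; inconclusive = viability at or below 30% in just one of the two assays; inactive = the rest.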

A short description of assay [1]: SK-BR-3 cell growth inhibitors, pilot screen, 24 h, human (AID 572;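 active = viability at or below 10% of carrier control in both of two separate runs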;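 also: compound exposure lasted between 18 and 24 h rather than exactly 24 h; 100% = carrier-treated control wells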). As to conditions: SK-BR-3 viability, CellTiter-Glo luminescence, at 10 µM, stronger effect = lower value. (Cellular ATP, detected with luciferase, serves as a proxy for viable cell number.)
Assay [2] is described as follows: HUVEC growth inhibition – cell-based, human, primary screen (AID 575).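 Also: 100% = median of untreated cell wells with 0.1% DMSO on each plate.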 The note with it: HUVEC proliferation, CellTiter-Glo luminescence, 72 h; at 10 µM; stronger effect = lower value. Summed up:
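Test system: primary human umbilical vein endothelial cells. Quantity: 1250 cells/well. Compound: single 10 µM dose, 0.1% DMSO, from 5x medium stock. Timing: 72 h treatment at 37 °C. Detection: ATP-based CellTiter-Glo luminescent read. Benchmarks: vehicle and MePR control wells. Format: 384-well plates coated with collagen.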

A short description of assay [3]: growth inhibitors of H69AR lung tumor, primary screen, human, duplicate replicates (AID 580;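 active = viability at or under a set limit in both replicates, limit being median viability minus 3 SD, cut at about 48% in these data, passing the limit was not always enough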;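 also: 100% = mean luminescence of untreated wells and 0% = no signal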). The note with it: H69AR lung tumor cells viability, ATP luminescence, 72 h; at 10 µM; stronger effect = lower value.
Assay [4] can be described thus: reversal of MRP1-mediated doxorubicin resistance, pilot screen, H69AR cells, doxorubicin co-treatment (AID 601;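 active = viability loss from added drug above about 55%, and viability with drug at most 40%, in both replicates, limit read from the data, passing the limit was not always enough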). The note with it: CellTiter-Glo, 72 h, at 10 µM; for differential viability (reversal): stronger effect = higher value.
A short description of assay [5]: 384-well plate pilot, post-Golgi transport modulator project, inhibition of yeast transport mutant growth (AID 636; in the data active = inhibition above about 31%). The note with it: absorbance 615 nm, about 18 h, stronger effect = higher value.
Assay [6] in a line: growth suppression of yeast trafficking mutant, preliminary HTS, modulators of trafficking downstream of Golgi apparatus project, 1536-format plate, OD 615 nm (AID 637; in the data active = inhibition above about 30%). The note with it: yeast transport mutant growth, absorbance 615 nm, 18 h; stronger effect = higher value.
The mark [7] stands for this setting: H69AR cells + 2 uM doxorubicin, measured here: viability with 2 uM doxorubicin, stronger effect = lower value.
Setting [8] is: H69AR cells, compound alone cytotoxicity.

Regarding `Cc1onc(-c2ccccc2)c1C(=O)NCCN1CCOCC1`, the viability in assay [1] was 94% (inactive); in assay [2], 102% (inactive); in assay [3], 98% (inactive); in assay [4] (setting [7]), 87.9%; in assay [4] (setting [8]), 98%. In addition, the differential viability (reversal) in assay [4] (H69AR cells + 2 uM doxorubicin) is 10.1% (inactive). The inhibition in assay [5] is -4.93% (inactive); in assay [6] it was -4% (inactive).
On to `Cc1cc(S(=O)(=O)N(Cc2ccccc2)Cc2ccc(N(C)C)cc2)ccc1-n1cnnn1`, for which the viability in assay [1] was 81% (inactive); in assay [2], 84.3% (inactive); in assay [3] it was 84% (inactive); in assay [4] (setting [7]) it was 87.6%; in assay [4] (setting [8]) it was 84%. Also, the differential viability (reversal) in assay [4] (H69AR cells + 2 uM doxorubicin) is -3.54% (inactive). Also, the inhibition in assay [5] was -8.24% (inactive); in assay [6], -2.36% (inactive).
With `CCOc1ccc(NC(=O)Cn2nnc(-c3ccccc3F)n2)cc1`, the viability is 105% (inactive) in assay [1]; 100% (inactive) in assay [2]; 94.6% (inactive) in assay [3]; 87.2% in assay [4] (setting [7]); 94.6% in assay [4] (setting [8]). In assay [4] (H69AR cells + 2 uM doxorubicin), the differential viability (reversal) was 7.41% (inactive). Besides, the inhibition is -4.42% (inactive) in assay [5] and -2.3% (inactive) in assay [6].
Regarding `COc1cc2c(cc1OC)CN(CC(=O)Nc1cccc(C)c1)CC2`, the viability was 117% (inactive) in assay [1]; 90.4% (inactive) in assay [2]; 93.1% (inactive) in assay [3]; 83.9% in assay [4] (setting [7]); 93.1% in assay [4] (setting [8]). Moreover, in assay [4] (H69AR cells + 2 uM doxorubicin), the differential viability (reversal) was 9.21% (inactive). In addition, the inhibition in assay [5] is 0.14% (inactive); in assay [6], -7.9% (inactive).
Regarding `Cn1nc(CC(=O)Nc2ccc(N3CCN(C(=O)OC(C)(C)C)CC3)cc2)c2ccccc2c1=O`, the viability was 84% (inactive) in assay [1]; 9.25% (active) in assay [2]; 1.72% (active) in assay [3]; 4.94% in assay [4] (setting [7]); 1.72% in assay [4] (setting [8]). Moreover, the differential viability (reversal) in assay [4] (H69AR cells + 2 uM doxorubicin) was -3.22% (inactive). Also, the results for the inhibition in assay [5] and in assay [6] were -1.82% (inactive) and -4.26% (inactive), respectively.
`NC(=O)N1c2ccccc2C=Cc2ccccc21`: the viability was 95% (inactive) in assay [1]; 79.4% (inactive) in assay [2]; 107% (inactive) in assay [3]; 97.1% in assay [4] (setting [7]); 107% in assay [4] (setting [8]). Also, the differential viability (reversal) in assay [4] (H69AR cells + 2 uM doxorubicin) was 9.74% (inactive). Besides, the inhibition in assay [5] is -2.86% (inactive); in assay [6], 3.17% (inactive).
Consider `C[C@H](CS)C(=O)N1CCC[C@H]1C(=O)O`, for which the viability in assay [1] was 93% (inactive); in assay [2], 92.7% (inactive); in assay [3] it was 99.8% (inactive); in assay [4] (setting [7]) it was 91.6%; in assay [4] (setting [8]) it was 99.8%. The differential viability (reversal) in assay [4] (H69AR cells + 2 uM doxorubicin) was 8.21% (inactive). The values for the inhibition in assay [5] and in assay [6] were -2.47% (inactive) and 2.83% (inactive), respectively.
Take `O=C(Cn1c(-c2cncs2)nc2ccccc21)NC1CCCC1`: the viability is 96% (inactive) in assay [1]; 103% (inactive) in assay [2]; 106% (inactive) in assay [3]; 86.5% in assay [4] (setting [7]); 106% in assay [4] (setting [8]). In addition, the differential viability (reversal) in assay [4] (H69AR cells + 2 uM doxorubicin) was 19.1% (inactive). Further, the values for the inhibition in assay [5] and in assay [6] were -4.05% (inactive) and 5.09% (inactive), respectively.
Regarding `O=C(NS(=O)(=O)c1ccc(NC(=O)C2CCCO2)cc1)c1ccccc1` (centres undefined), the viability in assay [1] is 79% (inactive); in assay [2], 103% (inactive); in assay [3], 92.8% (inactive); in assay [4] (setting [7]), 88.7%; in assay [4] (setting [8]), 92.8%. Besides, the differential viability (reversal) in assay [4] (H69AR cells + 2 uM doxorubicin) was 4.17% (inactive). Besides, the inhibition was -6.35% (inactive) in assay [5] and -0.55% (inactive) in assay [6].
`CC(=O)OCC(=O)[C@@]1(O)CC[C@H]2[C@@H]3CCC4=CC(=O)CC[C@]4(C)[C@H]3[C@@H](O)C[C@@]21C`: the viability in assay [1] was 101% (inactive); in assay [2] it was 74.1% (inactive); in assay [3], 100% (inactive); in assay [4] (setting [7]), 97.7%; in assay [4] (setting [8]) it was 100%. In addition, the differential viability (reversal) in assay [4] (H69AR cells + 2 uM doxorubicin) is 2.38% (inactive). For the same compound, the values for the inhibition in assay [5] and in assay [6] were -4.29% (inactive) and -1.17% (inactive), respectively.
For `C=CCn1c(=O)c2ccccc2n2c(SC(C)C(=O)Nc3nc(-c4ccccc4)cs3)nnc12` (centres undefined), the viability was 66% (inactive) in assay [1]; 65.7% (inactive) in assay [2]; 79.6% (inactive) in assay [3]; 81.9% in assay [4] (setting [7]); 79.6% in assay [4] (setting [8]). Also, in assay [4] (H69AR cells + 2 uM doxorubicin), the differential viability (reversal) was -2.34% (inactive). Moreover, the inhibition in assay [5] is 2.6% (inactive); in assay [6] it was 5.41% (inactive).
As to `CCOC(=O)c1c(-c2ccc(C)o2)csc1NC(=O)CN1CCN(CC)CC1`, the viability in assay [1] was 87% (inactive); in assay [2], 88.6% (inactive); in assay [3], 80.2% (inactive); in assay [4] (setting [7]), 86.7%; in assay [4] (setting [8]), 80.2%. The differential viability (reversal) in assay [4] (H69AR cells + 2 uM doxorubicin) was -6.44% (inactive). In addition, the inhibition in assay [5] is -7.53% (inactive); in assay [6] it was 4.18% (inactive).
For the compound `COc1ccc(CNc2oc(-c3cccc4ccccc34)nc2C#N)cc1`, the viability is 85% (inactive) in assay [1]; 95.5% (inactive) in assay [2]; 96.9% (inactive) in assay [3]; 101% in assay [4] (setting [7]); 96.9% in assay [4] (setting [8]). The differential viability (reversal) in assay [4] (H69AR cells + 2 uM doxorubicin) was -4.35% (inactive). The results for the inhibition in assay [5] and in assay [6] were -4.93% (inactive) and -0.18% (inactive), respectively.
As for `CCc1nc(SCc2cc(Cl)ccc2OC)n[nH]1`, the viability was 99% (inactive) in assay [1]; 94.2% (inactive) in assay [2]; 94.7% (inactive) in assay [3]; 106% in assay [4] (setting [7]); 94.7% in assay [4] (setting [8]). Further, the differential viability (reversal) in assay [4] (H69AR cells + 2 uM doxorubicin) is -11.5% (inactive). Further, the inhibition in assay [5] was -0.68% (inactive); in assay [6], -6.55% (inactive).
Regarding `COc1cc(C(=O)N2CCCC(c3nc(-c4cccs4)no3)C2)cc(OC)c1OC` (centres undefined), the viability in assay [1] was 90.5% (inactive); in assay [2] it was 94.2% (inactive); in assay [3], 89.7% (inactive); in assay [4] (setting [7]), 69.4%; in assay [4] (setting [8]), 89.7%. Moreover, the differential viability (reversal) in assay [4] (H69AR cells + 2 uM doxorubicin) is 20.3% (inactive). Moreover, the figures for the inhibition in assay [5] and in assay [6] were -1.05% (inactive) and 16% (inactive), respectively.
`CC1Oc2ccccc2N(CC(=O)NCc2cccs2)C1=O` (centres undefined): the viability is 77% (inactive) in assay [1]; 98.8% (inactive) in assay [2]; 108% (inactive) in assay [3]; 94.5% in assay [4] (setting [7]); 108% in assay [4] (setting [8]). In assay [4] (H69AR cells + 2 uM doxorubicin), the differential viability (reversal) is 13.8% (inactive). For the same compound, the inhibition in assay [5] is -6.71% (inactive); in assay [6] it was -0.91% (inactive).
Consider `N#CCC(=O)Nc1ncn(Cc2ccccc2Cl)n1`, for which the viability in assay [1] was 95% (inactive); in assay [2] it was 105% (inactive); in assay [3] it was 95.2% (inactive); in assay [4] (setting [7]), 106%; in assay [4] (setting [8]) it was 95.2%. Further, in assay [4] (H69AR cells + 2 uM doxorubicin), the differential viability (reversal) was -10.4% (inactive). The values for the inhibition in assay [5] and in assay [6] were -4.52% (inactive) and 3.82% (inactive), respectively.
Consider `Cc1c(NC(=O)CCc2ccc(S(=O)(=O)N3CCOCC3)cc2)c(=O)n(-c2ccccc2)n1C`, for which the viability in assay [1] was 93% (inactive); in assay [2] it was 109% (inactive); in assay [3], 100% (inactive); in assay [4] (setting [7]), 89.8%; in assay [4] (setting [8]) it was 100%. For the same compound, in assay [4] (H69AR cells + 2 uM doxorubicin), the differential viability (reversal) was 10.3% (inactive). The inhibition was -3.77% (inactive) in assay [5] and -8.2% (inactive) in assay [6].

In general, viability refers to a read-out of living cells in per cent, often relative to untreated cells. Usually inhibition stands for the drop in the measured response relative to a control, in per cent.
